Screens: PubChem BioAssay, The Scripps Research Institute Molecular Screening Center
In the library only some 1.2% were active in any assay of this set; here they are far more common.
IDE cell inh = human IDE inhibitors in live cells, primary screen, fluorescence polarization, HEK cells, FAbetaB substrate | Insulin-degrading enzyme (Homo sapiens), P14735 | FAbetaB cleavage | inhibition, % at 5.59 µM | 0.41% of 320,000 active | AID 434962, 2010;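 active = percent inhibition above the average of all tested compounds plus 3 SD, set per screening campaign, cut at about 16% in these data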;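 note: IDE supplied by intact live HEK cells; FP after avidin binding of uncleaved biotin substrate so inhibition keeps polarization high; 0% = DMSO wells and 100% = 60 µM reference IDE inhibitor Ii1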
proCasp3 act = activators of human procaspase-3 D3A mutant, primary screen, biochemical, absorbance, PC-3 D3A mutant, single concentration. Caspase-3 (Homo sapiens), P42574. recombinant procaspase-3 D3A, Ac-DEVD-pNA absorbance 405 nm. activation, % at 8.5 µM. 0.11% of 330,000 active;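 active = activation above the mean of all tested compounds plus 3 SD, cut at about 21% in these data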;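 note: 0% = DMSO alone and 100% = DMSO wells spiked with extra 5 µM PC-3 D3A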
Target sequence (P42574 whole entry D9A/D28A/D175A): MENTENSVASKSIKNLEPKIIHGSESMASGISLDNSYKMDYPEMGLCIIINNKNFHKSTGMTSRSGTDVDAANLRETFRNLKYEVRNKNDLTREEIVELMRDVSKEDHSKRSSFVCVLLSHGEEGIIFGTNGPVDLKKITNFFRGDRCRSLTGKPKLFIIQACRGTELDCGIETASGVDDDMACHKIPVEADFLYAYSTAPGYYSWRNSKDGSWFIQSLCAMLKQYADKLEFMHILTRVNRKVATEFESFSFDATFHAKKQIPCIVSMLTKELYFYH
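Test system: Procaspase-3 D3A mutant; medium: Zinc-free HEPES/NaCl buffer with 0.01% Triton X-100 at pH 7.4; reagent: DEVD-pNA substrate; doses: one concentration, 8.5 µM nominal, 0.8% DMSO; times: 1 h preincubation plus 2 h reaction at 25 °C; signal: Epi-absorbance at 405 nm of released p-nitroaniline, 0 and 120 min; replicates: singlicate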
IDE cell activ = human IDE activators in live cells, primary screen, fluorescence polarization, HEK cells, FAbeta-B substrate | FAbeta-B cleavage; 0% vehicle, 100% cell-free pure enzyme wells | activation, % at 5.96 µM | 0.073% of 340,000 active | Insulin-degrading enzyme (Homo sapiens), P14735 | AID 493087, 2011;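 active = activation above the mean of all tested compounds plus 3 SD, set per screening campaign, cut at about 17% in these data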
TPT1 inhibitor = Candida albicans TPT1 enzyme inhibitors, primary screen, biochemical, fluorescence polarization; tRNA 2'-phosphotransferase TPT1 (Candida albicans SC5314); recombinant caTPT1, FP RNA substrate dephosphorylation; inhibition, % at 5 µM; 0.81% of 300,000 active; AID 1962, 2009;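 active = inhibition above the mean of all tested compounds plus 3 SD, set per screening campaign, cut at about 24% in these data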;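 note: plate controls were DMSO alone for no effect and ferristatin control at 100 nM for full effect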
proCasp7 act = procaspase-7 activators, primary screen, counter-screen for procaspase-3 activator project, biochemical, absorbance, HTS, human | Caspase-7 (Homo sapiens), P55210 | recombinant procaspase-7, Ac-DEVD-pNA absorbance 405 nm; D23A/D198A/D206A triple mutant, cannot self-cleave; scale: DMSO 0, 5 µM enzyme 100 | activation, % at 8.5 µM | 0.093% of 330,000 active | AID 463210, 2010;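 active = percent activation above the screen-wide mean plus 3 SD, cut at about 25% in these data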
Target sequence (P55210 whole entry D23A/D198A/D206A): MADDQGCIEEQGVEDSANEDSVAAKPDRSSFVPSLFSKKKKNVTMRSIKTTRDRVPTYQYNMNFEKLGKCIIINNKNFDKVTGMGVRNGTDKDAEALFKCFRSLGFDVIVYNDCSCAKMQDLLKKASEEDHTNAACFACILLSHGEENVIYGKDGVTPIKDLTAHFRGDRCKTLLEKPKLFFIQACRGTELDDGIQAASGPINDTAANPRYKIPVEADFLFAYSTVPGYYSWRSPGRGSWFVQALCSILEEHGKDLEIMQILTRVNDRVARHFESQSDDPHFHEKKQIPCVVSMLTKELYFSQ
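Detection: p-Nitroaniline absorbance at 405 nm, read at 0 and 120 min; system: Uncleavable procaspase-7 mutant enzyme; evaluation: % activation from two-timepoint absorbance difference, scaled to controls; times: 1 h enzyme–compound preincubation and 2 h substrate reaction, both 25 °C; buffer or medium: Zinc-free HEPES pH 7.4 with 300 mM NaCl, 0.01% Triton X-100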
Active calls of the source: *.

For CN1c2ccccc2-c2ccccc2S1(=O)=O the results were IDE cell activ 2.
For Cn1c(-c2c(N)n(CCCc3ccccc3)c3nc4ccccc4nc23)nc2ccccc21 the results were IDE cell activ 10.
Screening COCCCNc1c2c3c(cccc3[nH]c1=O)C(=O)c1ccccc1-2 returned IDE cell inh -7, proCasp3 act -4, IDE cell activ 33*, TPT1 inhibitor -19 and proCasp7 act -11.
COc1ccc(S(=O)(=O)N2CCCC2CNC(=O)C(=O)NCc2ccccc2Cl)cc1 (stereo not drawn) was read as IDE cell inh -1, proCasp3 act -7, IDE cell activ 0, TPT1 inhibitor -4 and proCasp7 act 1.
Screening COc1ccc(OC)c(C(=O)COC(=O)CN2C(=O)NC3(CCCCC3C)C2=O)c1 (stereo not drawn) returned IDE cell inh -2, proCasp3 act -7, IDE cell activ 22*, TPT1 inhibitor -1 and proCasp7 act -2.
CCOc1ccccc1N1CCN(C(=O)c2ccccc2OCc2c(C)noc2C)CC1 was read as IDE cell inh -3, proCasp3 act -4, IDE cell activ 3 and proCasp7 act -9.
`O=C(COC(=O)c1ccc(O)cc1)Nc1ccccc1[N+](=O)[O-]` gave IDE cell inh 3, proCasp3 act 5, IDE cell activ 16, TPT1 inhibitor 1 and proCasp7 act 10.
For CC[C@@]1(O)C(=O)OCc2c1cc1n(c2=O)Cc2cc3c(CN(C)C)c(O)ccc3nc2-1 the results were IDE cell inh -3, proCasp3 act -34, IDE cell activ 24*, TPT1 inhibitor -88 and proCasp7 act -37.
For C#CCOCCOCCOCCNc1nc(N2CCN(C(=O)CCCCCCCCCCNC(=O)[C@H](CCCCN)n3cc(CCCC(=O)O)nn3)CC2)nc(N2CCN(C(=O)CCCCCCCCCCNC(=O)[C@H](CCCN=C(N)N)n3cc(C[C@@H](C)CC)nn3)CC2)n1 the results were IDE cell inh 5, proCasp3 act 2, IDE cell activ 26*, TPT1 inhibitor 2 and proCasp7 act -2.
Cc1ccc2sc(N(CCCN(C)C)C(=O)c3ccc(Br)s3)nc2c1C was read as IDE cell inh 2, proCasp3 act 2, IDE cell activ 18*, TPT1 inhibitor -2 and proCasp7 act 5.
`COc1cc(/C=C2\SC(=S)N(N3CCOCC3)C2=O)ccc1O` gave IDE cell inh 19*, proCasp3 act -19, IDE cell activ -30, TPT1 inhibitor 15 and proCasp7 act -10.
Screening COc1ccccc1NS(=O)(=O)c1cccc(NC(=O)C2CC2)c1 returned IDE cell inh -5, proCasp3 act -3, IDE cell activ 21* and proCasp7 act -4.
Screening CC1CCN(CCCNC(=O)c2ccc3c(Cl)c4c(nc3c2)CCCC4)CC1 returned IDE cell inh 12, proCasp3 act -5, IDE cell activ -4, TPT1 inhibitor -2 and proCasp7 act 0.
For O=C(Cn1sc2ccccc2c1=O)NC12CC3CC(CC(C3)C1)C2 the results were IDE cell inh 58*, proCasp3 act -17, IDE cell activ -37, TPT1 inhibitor 0 and proCasp7 act -28.
Screening CC1(c2nnc(Cc3ccccc3)o2)CC(c2c(Cl)cccc2Cl)=NO1 (stereo not drawn) returned IDE cell inh 6, proCasp3 act 3, IDE cell activ 39*, TPT1 inhibitor -1 and proCasp7 act -5.
CC(=O)Nc1cc2c(cc1C(=O)c1ccccc1)OCCO2 was read as IDE cell inh -3, proCasp3 act 5, IDE cell activ 18*, TPT1 inhibitor 3 and proCasp7 act -2.
For Cc1noc(/C=C/c2ccc(-c3ccccc3Cl)o2)c1[N+](=O)[O-] the results were IDE cell inh 5, proCasp3 act 6, IDE cell activ -11, TPT1 inhibitor 138* and proCasp7 act 7.
Screening CC[C@@]1(O)C(=O)OCc2c1cc1n(c2=O)Cc2cc3c(N)cccc3nc2-1 returned IDE cell inh -2, proCasp3 act -1, IDE cell activ 3, TPT1 inhibitor -4 and proCasp7 act -3.
For NC1=NC(=O)/C(=C/c2ccc(Br)cc2)S1 the results were IDE cell inh -4, proCasp3 act 0, IDE cell activ -1, TPT1 inhibitor -2 and proCasp7 act 3.
`COCCN1C(=O)Cc2c1nc(N)c1c(N)nc(N3CCN(c4ccc(F)cc4)CC3)c(C#N)c21` gave IDE cell inh -1, proCasp3 act -2, IDE cell activ 4, TPT1 inhibitor 28* and proCasp7 act -6.
Screening CN(C)c1ccc(/C=C/c2cccc[n+]2[O-])cc1 returned IDE cell inh 2, proCasp3 act 0, TPT1 inhibitor 8 and proCasp7 act 0.
Screening CC(C)(C)OC(=O)C[C@@H]1C/C=C\C[C@@H](CC(=O)N[C@H](CO)Cc2ccccc2)C(=O)NC[C@H](c2ccccc2)OC1=O returned IDE cell inh 7, proCasp3 act -2, IDE cell activ -2 and proCasp7 act 4.
For O=c1c2ccccc2sn1-c1cc(S(=O)(=O)N2CCOCC2)ccc1N1CCCC1 the results were IDE cell inh 51*, proCasp3 act -22, IDE cell activ -36, TPT1 inhibitor 1 and proCasp7 act -26.
`Cn1c(CN2CCOCC2)nnc1SCC(=O)Nc1ccc([N+](=O)[O-])cc1O` gave IDE cell inh -16, proCasp3 act -8, IDE cell activ 24*, TPT1 inhibitor -1 and proCasp7 act 9.
Screening O=C(CN1C(=O)NC2(CCCCC2)C1=O)NCC(=O)Nc1ccc(F)c(F)c1 returned IDE cell inh 0, proCasp3 act -10, IDE cell activ 3, TPT1 inhibitor 0 and proCasp7 act -5.
Screening Cc1ccccc1Nc1nc(Cl)c(C=O)s1 returned IDE cell inh -1, proCasp3 act -7, IDE cell activ 8, TPT1 inhibitor 27* and proCasp7 act 8.
Screening O=C(c1ccco1)N1CCN(c2ncnc3c2[nH]c2ccc(Cl)cc23)CC1 returned IDE cell inh 67*, proCasp3 act 9, TPT1 inhibitor 1 and proCasp7 act 2.
`C=CCN1C(=O)c2ccc(C(=O)OCC(=O)N(CC)C3CCS(=O)(=O)C3)cc2C1=O` (stereo not drawn) gave IDE cell inh -3, proCasp3 act 0, IDE cell activ 22* and proCasp7 act 1.
